Reference: ChEMBL document CHEMBL1212884, “Aryl phosphoramidates of 5-phospho erythronohydroxamic acid, a new class of potent trypanocidal compounds” (J Med Chem, 2010)

Assays:
[1] = tested on: Trypanosoma brucei; experiment: Antitrypanosomal activity against Trypanosoma brucei BS427 after 48 hrs by Alamar blue assay; assay type: functional, organism-based
Outline: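 Bloodstream-form T. b. brucei s427 wild type, grown in HMI-9 + 10% FCS at 37 °C, 5% CO2. Parasites seeded at 4 × 10^4 cells/mL onto 11-point 1:2 serial dilutions from a 200 μM stock in medium; drug-free well as control. After 48 h, Alamar Blue (0.49 mM in PBS) added, 24 h more; fluorescence ex 544/em 590 nm. EC50 fitted; duplicate, repeated three times.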

[2] = Chemical stability of the compound in phosphate buffer saline at pH 7.4 assessed as half life; assay type: physicochemical; details: for half-life: phosphate buffer saline; for t1/2: buffer
Outline: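 Compound incubated in phosphate buffer, pH 7.4, 37 °C, to follow chemical hydrolysis; half-life reported in hours.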

[3] = tested on: Blood; experiment: Half life in mouse blood; assay type: ADME, tissue-based
Outline: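 Prodrugs incubated in mouse blood to gauge their stability toward esterases. Half-life reported in minutes.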

[4] = Chemical stability of the compound in phosphate buffer saline at pH 2 assessed as half life; assay type: physicochemical
[5] = tested on: Liver microsomes; experiment: Clearance in pooled human liver microsomes at 0.5 uM; assay type: ADME, Microsome
Outline: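 Pooled human liver microsomes (0.5 mg/mL in 50 mM potassium phosphate, pH 7.4) with compound at 0.5 μM; reaction started with excess NADPH. Samples at 0, 3, 6, 9, 15, 30 min, quenched in acetonitrile with internal standard, centrifuged, analysed by UPLC-MS/MS. Rate constant from exponential decay of compound/internal standard peak-area ratio; clearance given as mL/min/g.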

[6] = Trypanosoma brucei, BS427, 48 h, read-out: EC50

| SMILES | EC50 [1, 6] [µM] | half-life [2] [h] | t1/2 [3] [h] | t1/2 [2] [h] | t1/2 [4] [h] | CL [5] [mL/min/g] | EC50 [1] |
| --- | --- | --- | --- | --- | --- | --- | --- |
| COC(=O)[C@@H](C)NP(=O)(OC[C@H]1OC(C)(C)O[C@H]1C(=O)NO)Oc1ccc([N+](=O)[O-])cc1 (some centres not stated) | 43.8 | 0.85 | – | – | – | – | – |
| COC(=O)CNP(=O)(OC[C@H]1OC(C)(C)O[C@H]1C(=O)NO)Oc1ccccc1 (some centres not stated) | 11.4 | – | < 0.25 | – | – | – | – |
| COC(=O)[C@@H](C)NP(=O)(OC[C@H]1OC(C)(C)O[C@H]1C(=O)NO)Oc1ccccc1 (some centres not stated) | – | 5 | < 0.25 | – | – | – | – |
| CCOC(=O)[C@@H](C)NP(=O)(OC[C@H]1OC(C)(C)O[C@H]1C(=O)NO)Oc1ccccc1 (some centres not stated) | 0.78 | – | < 0.25 | 29 | – | – | – |
| COC(=O)[C@H](NP(=O)(OC[C@H]1OC(C)(C)O[C@H]1C(=O)NO)Oc1ccccc1)C(C)C (some centres not stated) | 0.36 | – | 0.75 | 21 | – | – | – |
| CCOC(=O)[C@H](NP(=O)(OC[C@H]1OC(C)(C)O[C@H]1C(=O)NO)Oc1ccccc1)C(C)C (some centres not stated) | 0.24 | – | 2 | 61 | – | – | – |
| CC(C)[C@@H](NP(=O)(OC[C@H]1OC(C)(C)O[C@H]1C(=O)NO)Oc1ccccc1)C(=O)OC(C)(C)C (some centres not stated) | 0.09 | – | 2 | 68 | 28 | 5 | – |
| COC(=O)[C@@H](C)NP(=O)(OC[C@H]1OC(C)(C)O[C@H]1C(=O)NO)Oc1ccc(C)cc1 (some centres not stated) | 0.31 | – | < 0.25 | 30 | – | – | – |
| CCOC(=O)[C@@H](C)NP(=O)(OC[C@H]1OC(C)(C)O[C@H]1C(=O)NO)Oc1ccc(C)cc1 (some centres not stated) | 0.18 | – | – | 34 | – | – | – |
| COC(=O)[C@H](NP(=O)(OC[C@H]1OC(C)(C)O[C@H]1C(=O)NO)Oc1ccc(C)cc1)C(C)C (some centres not stated) | 0.15 | – | – | 45 | 28 | – | – |
| CCOC(=O)[C@H](NP(=O)(OC[C@H]1OC(C)(C)O[C@H]1C(=O)NO)Oc1ccc(C)cc1)C(C)C (some centres not stated) | 0.04 | – | 0.75 | 25 | 15 | – | – |
| COC(=O)[C@@H](C)NP(=O)(OC[C@H]1OC(C)(C)O[C@H]1C(=O)NO)Oc1ccc(OC)cc1 (some centres not stated) | 3.79 | – | – | – | 8.5 | – | – |
| CCOC(=O)[C@H](NP(=O)(OC[C@H]1OC(C)(C)O[C@H]1C(=O)NO)Oc1ccc(OC)cc1)C(C)C (some centres not stated) | 0.11 | – | – | – | – | – | – |
| COC(=O)[C@@H](C)NP(=O)(OC[C@H]1OC(C)(C)O[C@H]1C(=O)NO)Oc1cccc(C)c1C (some centres not stated) | 0.27 | 30 | – | – | – | – | – |
| CCOC(=O)[C@H](NP(=O)(OC[C@H]1OC(C)(C)O[C@H]1C(=O)NO)Oc1cccc(C)c1C)C(C)C (some centres not stated) | 0.05 | – | 1 | 48 | 10 | – | – |
| Cc1cccc(OP(=O)(N[C@@H](C(=O)OC(C)(C)C)C(C)C)OC[C@H]2OC(C)(C)O[C@H]2C(=O)NO)c1C (some centres not stated) | 0.008 | – | > 8 | > 24 | – | 10 | – |
| CC1(C)O[C@H](COP2(=O)OCc3ccccc3O2)[C@H](C(=O)NO)O1 (some centres not stated) | – | – | – | – | – | – | Not Active |
| CC1(C)O[C@H](COP(=O)(O)O)[C@H](C(=O)NO)O1 | > 330 | – | – | – | – | – | – |
